ChEMBL document CHEMBL4382296, “Synthesis, Profiling, and in Vivo Evaluation of Cyclopeptides Containing N-Methyl Amino Acids as Antiplasmodial Agents” (ACS Med Chem Lett, 2019)
Values after ≈ are worked out from the molar mass of the structure shown. Active and inactive are the calls of the source. The calls are words filed in the database; no cut-off is given here. Where a SMILES comes first, the peptide text is derived from it. [ ]: non-standard residue; d: D form. The star is where a group is joined. Trt = c1ccc(C(c2ccccc2)(c2ccccc2)*)cc1; Sar = CNCC(=O)O; tBu = CC(C)(C)*

Legend:
[1] = Solubility of the compound in pH 7.4 phosphate buffered saline after 2 hrs by UV-HPLC analysis; assay type: physicochemical
Outline: (§1)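 Solubility was measured in PBS pH 7.4 and at pH 1.0, in μM, n = 2.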

[2] = Permeability of the compound in pH 7.4 phosphate buffered saline at 20 uM after 20 hrs by PAMPA; assay type: ADME; settings: for Papp at 20 h, 20 µM: PAMPA, pH 7.4, read-out: permeability; for permeability: pampa, pH 7.4, 20 h, 20 µM, BLD = below limit of detection
Outline: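 PAMPA giving experimental permeability Pe (×10–6 cm/s), n = 3. The limit of quantitation in the acceptor compartment was 0.02 or 0.03 μM.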

[3] = n-Octanol/water partition coefficient, log D of compound at pH 7.4 by UV-HPLC analysis
[4] = Solubility of the compound in pH 1 0.1M HCl after 2 hrs by UV-HPLC analysis; assay type: physicochemical; outline: as §1
[5] = system: Plasmodium falciparum; experiment: Antiplasmodial activity against chloroquine-resistant Plasmodium falciparum K1 infected in human erythrocytes assessed as reduction in [3H]hypoxanthine incorporation pretreated for 24 hrs followed by [3H]hypoxanthine addition and measured after 24 hrs by liquid scintillation counting method; assay type: functional, organism-based
Outline: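 Chloroquine-resistant P. falciparum K1 in erythrocytes incubated with compound for 24 h; growth read as 3H-hypoxanthine incorporation; EC50 reported as mean ± SD of n = 2.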

[6] = Selectivity index, ratio of IC50 for human HepG2 cells to EC50 for chloroquine-sensitive Plasmodium falciparum 3D7 infected in erythrocytes; assay type: toxicity, cell-based; settings: read-out: Ratio IC50/EC50
Outline: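 Selectivity index is HepG2 cytotoxicity IC50 divided by EC50 against drug-sensitive P. falciparum 3D7. Parasite EC50 came from a SYBR Green growth assay, with values as the mean of n = 2.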

[7] = system: Plasmodium falciparum; experiment: Plasmodicidal activity against Plasmodium falciparum 3D7A infected in CFDA-SE-labelled erythrocytes assessed as parasite killing at 10 times EC50 treated for 24 to 48 hrs following media refreshment for every 24 hrs by FACS analysis; assay type: functional, organism-based
Outline: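 Viability was judged by the ability of drug-treated parasites to make new invasions of prestained human RBCs. New invasions were quantified by double-colorimetric FACS. Drug treatment used two time points to separate rapidly parasiticidal from moderate or slow acting agents.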

[8] = system: Plasmodium berghei; experiment: Antiplasmodial activity against exoerythrocytic-stage of Plasmodium berghei ANKA infected in human HepG2 cells expressing CD81 pretreated with cells for 18 hrs followed by parasite infection and measured after 48 hrs by brightglo-luminescence assay; assay type: functional, organism-based
[9] = Selectivity index, ratio of IC50 for mouse J774 cells to EC50 for chloroquine-resistant Plasmodium falciparum K1 infected in human erythrocytes; assay type: toxicity, cell-based; settings: read-out: Ratio IC50/EC50
[10] = system: Plasmodium falciparum; experiment: Anti-plasmodial activity against chloroquine-sensitive Plasmodium falciparum 3D7 infected in erythrocytes after 72 hrs by SYBR green dye based fluorescence assay; assay type: functional, organism-based; settings: 3D7, 72 h
Outline: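 P. falciparum 3D7 (drug-sensitive) grown in erythrocytes; growth read by SYBR Green fluorescence; EC50 reported as mean ± SD of n = 2.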

[11] = system: Plasmodium berghei; experiment: Antiplasmodial activity against Plasmodium berghei NK65 infected in Swiss mouse assessed as reduction in parasitemia at 50 mg/kg, po administered once daily for 3 consecutive days post infection measured on day 5 post infection relative to control; assay type: functional; design: scale not given: the % may be the effect or the level left
Outline: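 Suppressive test in Swiss outbred mice inoculated with P. berghei NK65-infected red blood cells. A single oral dose of 50 mg·kg–1 was given on each of days 2, 3 and 4. Control groups received chloroquine or vehicle. Parasitemia reduction was read on day 5 and followed until day 9.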

[12] = system: Plasmodium berghei; experiment: Antiplasmodial activity against Plasmodium berghei NK65 infected in Swiss mouse assessed as reduction in parasitemia at 50 mg/kg, po administered once daily for 3 consecutive days post infection measured on day 9 post infection; assay type: functional, organism-based
Outline: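 Four-day suppressive test: Swiss outbred mice inoculated with P. berghei NK65-infected red blood cells, then given a single oral 50 mg/kg dose on each of days 2, 3 and 4. Chloroquine-treated and vehicle-treated groups served as controls. Parasitemia was measured on day 5 and followed to day 9.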

[13] = Plasma concentration in Swiss albino mouse at 50 mg/kg, po after 0.5 to 12 hrs by LC-MS/MS analysis; assay type: ADME, organism-based; settings: in vivo
Outline: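 Male Swiss Albino mice received a solution formulation of the compound as one oral dose of 50 mg/kg. Blood was sampled at 0.25, 0.5, 1, 2, 4, 6, 8, 12 and 24 h, and plasma levels were measured (LLOQ 5.16 ng/mL). Values are means, n = 3.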

## CN1CC(=O)N[C@@H](CSC(c2ccccc2)(c2ccccc2)c2ccccc2)C(=O)N[C@@H](CSC(c2ccccc2)(c2ccccc2)c2ccccc2)C(=O)N(C)CC(=O)N[C@@H](COC(C)(C)C)C1=O (cyclo(C(Trt)C(Trt)[Sar]S(tBu)[Sar]))
[1]
  solubility at 2 h: 0.12 µM (≈ 0.117 µg/mL)
[2]
  Papp at 20 h, 20 µM: 2 ×10⁻⁶ cm/s
[3]
  logD: 7.7
[4]
  solubility at 2 h: 0.21 µM (≈ 0.205 µg/mL)

## CN1CC(=O)N[C@@H](CSC(c2ccccc2)(c2ccccc2)c2ccccc2)C(=O)N[C@@H](Cc2ccccc2)C(=O)N[C@@H](COC(C)(C)C)C(=O)N(C)CC(=O)N[C@@H](CSC(c2ccccc2)(c2ccccc2)c2ccccc2)C1=O (cyclo(C(Trt)FS(tBu)[Sar]C(Trt)[Sar]))
[5]
  EC50: 9 nM
  EC90: 59 nM
[1]
  solubility at 2 h: 0.71 µM (≈ 0.798 µg/mL)
[6]
  selectivity ratio: > 140000
[7]
  Activity: inactive
[2]
  Papp at 20 h, 20 µM: 0.2 ×10⁻⁶ cm/s
[8]
  EC50: 335 nM
[3]
  logD: 8
[9]
  selectivity ratio: > 11000
[10]
  EC50: 1.8 nM
[4]
  solubility at 2 h: 5.32 µM (≈ 5.98 µg/mL)

## CN1CC(=O)N[C@@H](CSC(c2ccccc2)(c2ccccc2)c2ccccc2)C(=O)NCC(=O)N[C@@H](CSC(c2ccccc2)(c2ccccc2)c2ccccc2)C(=O)NCC(=O)N[C@@H](CCC(=O)O)C1=O (cyclo(C(Trt)GC(Trt)GE[Sar]))
[6]
  selectivity ratio: > 46
[2]
  permeability: Bld
[3]
  logD: 3.1
[10]
  EC50: 5400 nM

## C[C@@H](OC(C)(C)C)[C@@H]1NC(=O)CNC(=O)[C@H](CSC(c2ccccc2)(c2ccccc2)c2ccccc2)NC(=O)CNC(=O)[C@H](CSC(c2ccccc2)(c2ccccc2)c2ccccc2)NC(=O)CN(C)C1=O (cyclo(C(Trt)GC(Trt)GT(tBu)[Sar]))
[5]
  EC50: 8 nM
  EC90: 39 nM
[1]
  solubility at 2 h: 0.94 µM (≈ 0.971 µg/mL)
[6]
  selectivity ratio: > 66000
[2]
  Papp at 20 h, 20 µM: 0.6 ×10⁻⁶ cm/s
[3]
  logD: 5.8
[9]
  selectivity ratio: > 12500
[10]
  EC50: 3.8 nM
[4]
  solubility at 2 h: 1.17 µM (≈ 1.21 µg/mL)

## CN1CC(=O)N[C@@H](CSC(c2ccccc2)(c2ccccc2)c2ccccc2)C(=O)NCC(=O)N[C@@H](CSC(c2ccccc2)(c2ccccc2)c2ccccc2)C(=O)N(C)CC(=O)N[C@@H](CCC(=O)O)C1=O (cyclo(C(Trt)GC(Trt)[Sar]E[Sar]))
[2]
  permeability: Bld
[10]
  EC50: 210 nM

## C[C@@H](OC(C)(C)C)[C@@H]1NC(=O)CN(C)C(=O)[C@H](CSC(c2ccccc2)(c2ccccc2)c2ccccc2)NC(=O)CNC(=O)[C@H](CSC(c2ccccc2)(c2ccccc2)c2ccccc2)NC(=O)CN(C)C1=O (cyclo(C(Trt)GC(Trt)[Sar]T(tBu)[Sar]))
[5]
  EC50: 0.008 nM
  EC90: 1 nM
[1]
  solubility at 2 h: 0.38 µM (≈ 0.398 µg/mL)
[6]
  selectivity ratio: > 1e+06
[2]
  Papp at 20 h, 20 µM: 1 ×10⁻⁶ cm/s
[3]
  logD: 6
[11]
  Activity: 71%
[12]
  Activity: Active
[13]
  Cp: > 9 ng/mL
[10]
  EC50: 0.25 nM
[4]
  solubility at 2 h: 3.46 µM (≈ 3.62 µg/mL)

## CN1CC(=O)N[C@@H](CSC(c2ccccc2)(c2ccccc2)c2ccccc2)C(=O)N(C)CC(=O)N[C@@H](CSC(c2ccccc2)(c2ccccc2)c2ccccc2)C(=O)N(C)CC(=O)N[C@@H](CCC(=O)O)C1=O (cyclo(C(Trt)[Sar]C(Trt)[Sar]E[Sar]))
[5]
  EC50: 0.2 nM
  EC90: 4 nM
[1]
  solubility at 2 h: 437 µM (≈ 451 µg/mL)
[6]
  selectivity ratio: > 20000
[2]
  Papp at 20 h, 20 µM: 0.2 ×10⁻⁶ cm/s
[3]
  logD: 3.9
[9]
  selectivity ratio: 500000
[11]
  Activity: 66%
[12]
  Activity: Active
[10]
  EC50: 12 nM
[4]
  solubility at 2 h: 28.3 µM (≈ 29.3 µg/mL)

## CN1CC(=O)N[C@@H](CSC(c2ccccc2)(c2ccccc2)c2ccccc2)C(=O)N(C)CC(=O)N[C@@H](CSC(c2ccccc2)(c2ccccc2)c2ccccc2)C(=O)N(C)CC(=O)N[C@@H](COC(C)(C)C)C1=O (cyclo(C(Trt)[Sar]C(Trt)[Sar]S(tBu)[Sar]))
[5]
  EC50: 0.13 nM
  EC90: 4 nM
[1]
  solubility at 2 h: 0.18 µM (≈ 0.189 µg/mL)
[6]
  selectivity ratio: > 180000
[2]
  Papp at 20 h, 20 µM: 0.3 ×10⁻⁶ cm/s
[3]
  logD: 6.3
[9]
  selectivity ratio: > 770000
[10]
  EC50: 1.4 nM
[4]
  solubility at 2 h: 0.74 µM (≈ 0.775 µg/mL)

## C[C@@H](OC(C)(C)C)[C@@H]1NC(=O)CN(C)C(=O)[C@H](CSC(c2ccccc2)(c2ccccc2)c2ccccc2)NC(=O)CN(C)C(=O)[C@H](CSC(c2ccccc2)(c2ccccc2)c2ccccc2)NC(=O)CN(C)C1=O (cyclo(C(Trt)[Sar]C(Trt)[Sar]T(tBu)[Sar]))
[5]
  EC50: 0.04 nM
  EC90: 1 nM
[1]
  solubility at 2 h: 0.55 µM (≈ 0.584 µg/mL)
[6]
  selectivity ratio: > 250000
[7]
  Activity: inactive
[2]
  Papp at 20 h, 20 µM: 0.2 ×10⁻⁶ cm/s
[8]
  EC50: 18 nM
[3]
  logD: 3.7
[9]
  selectivity ratio: > 2.5e+06
[10]
  EC50: 1 nM
[4]
  solubility at 2 h: 0.38 µM (≈ 0.403 µg/mL)

## C[C@@H]1CC[C@H]2[C@@H](C)C(=O)O[C@@H]3O[C@@]4(C)CC[C@@H]1[C@]32OO4 [ARTEMISININ]
[5]
  EC50: 20 nM

## C[C@H]1[C@H](OC(=O)CCC(=O)O)O[C@@H]2O[C@@]3(C)CC[C@H]4[C@H](C)CC[C@@H]1[C@@]24OO3 [ARTESUNATE]
[5]
  EC50: 3 nM
[10]
  EC50: 5 nM

## O=C1C(O)=C([C@H]2CC[C@H](c3ccc(Cl)cc3)CC2)C(=O)c2ccccc21 [ATOVAQUONE]
[7]
  Activity: inactive
[8]
  EC50: 2.8 nM

## CCN(CC)CCCC(C)Nc1ccnc2cc(Cl)ccc12 (stereo not given) [CHLOROQUINE]
[5]
  EC50: 470 nM

## CCc1nc(N)nc(N)c1-c1ccc(Cl)cc1 [PYRIMETHAMINE]
[7]
  Activity: inactive
[10]
  EC50: 35 nM
